From ChEMBL document CHEMBL1833921, “Synthesis and biological evaluation of phenstatin metabolites” (Bioorg Med Chem, 2011)

Tests used:
[1] = system: HT-29; experiment: Cytotoxicity against human HT29 cells after 48 hrs by sulforhodamine B assay; type: functional; conditions: HT-29, 48 h
[2] = system: A549; experiment: Cytotoxicity against human A549 cells after 48 hrs by sulforhodamine B assay; type: functional; conditions: A549, 48 h
[3] = system: HL-60; experiment: Cytotoxicity against human HL60 cells after 48 hrs by sulforhodamine B assay; type: functional; conditions: HL-60, 48 h
[4] = system: MCF7; experiment: Cytotoxicity against human MCF7 cells after 48 hrs by sulforhodamine B assay; type: functional; conditions: MCF7, 48 h
[5] = system: SF-295; experiment: Cytotoxicity against human SF295 cells after 48 hrs by sulforhodamine B assay; type: functional; conditions: SF-295, 48 h
[6] = system: DU-145; experiment: Cytotoxicity against human DU145 cells after 48 hrs by sulforhodamine B assay; type: functional; conditions: DU-145, 48 h
[7] = system: A498; experiment: Cytotoxicity against human A498 cells after 48 hrs by sulforhodamine B assay; type: functional; conditions: A498, 48 h
[8] = system: OVCAR-3; experiment: Cytotoxicity against human OVCAR3 cells after 48 hrs by sulforhodamine B assay; type: functional; conditions: OVCAR-3, 48 h
[9] = system: COLO 205; experiment: Cytotoxicity against human COLO205 cells after 48 hrs by sulforhodamine B assay; type: functional; conditions: COLO 205, 48 h
[10] = system: NCI-H460; experiment: Cytotoxicity against human NCI-H460 cells after 48 hrs by sulforhodamine B assay; type: functional; conditions: NCI-H460, 48 h
[11] = Inhibition of bovine brain tubulin polymerization after 30 mins by turbidimetry analysis; set-up: species or system Bos taurus
Summary of the method: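 Lyophilized bovine brain tubulin (97%) reconstituted to 5 mg/mL in 80 mM PIPES pH 6.9, 2 mM MgCl₂, 0.5 mM EGTA, 1.0 mM GTP and 5% glycerol. Compound in DMSO was added to this solution in a quartz cuvette at 0 °C. Assembly was followed as the rise in absorbance at 340 nm at 37 °C. IC₅₀ is the molar concentration halving the extent of assembly after 30 min.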

[12] = Solubility in water; type: physicochemical; conditions: buffer
[13] = system: MDA-MB-468; experiment: Cytotoxicity against human MDA-MB-468 cells assessed as growth inhibition at 10^-5 M after 48 hrs by sulforhodamine B assay; type: functional; conditions: MDA-MB-468, 48 h, read-out: GI
[14] = system: Hs-578T; experiment: Cytotoxicity against human HS578T cells assessed as growth inhibition at 10^-5 M after 48 hrs by sulforhodamine B assay; type: functional; conditions: read-out: GI
[15] = system: MDA-MB-231; experiment: Cytotoxicity against human MDA-MB-231/ATCC cells assessed as growth inhibition at 10^-5 M after 48 hrs by sulforhodamine B assay; type: functional; conditions: MDA-MB-231, 48 h, read-out: GI
[16] = system: MCF7; experiment: Cytotoxicity against human MCF7 cells assessed as growth inhibition at 10^-5 M after 48 hrs by sulforhodamine B assay; type: functional; conditions: MCF7, 48 h, read-out: GI
[17] = system: SF-539; experiment: Cytotoxicity against human SF539 cells assessed as growth inhibition at 10^-5 M after 48 hrs by sulforhodamine B assay; type: functional; conditions: SF-539, 48 h, read-out: GI
[18] = system: SF-295; experiment: Cytotoxicity against human SF295 cells assessed as growth inhibition at 10^-5 M after 48 hrs by sulforhodamine B assay; type: functional; conditions: SF-295, 48 h, read-out: GI
[19] = system: SF-268; experiment: Cytotoxicity against human SF268 cells assessed as growth inhibition at 10^-5 M after 48 hrs by sulforhodamine B assay; type: functional; conditions: SF-268, 48 h, read-out: GI
[20] = system: DU-145; experiment: Cytotoxicity against human DU145 cells assessed as growth inhibition at 10^-5 M after 48 hrs by sulforhodamine B assay; type: functional; conditions: DU-145, 48 h, read-out: GI
[21] = system: UO-31; experiment: Cytotoxicity against human UO31 cells assessed as growth inhibition at 10^-5 M after 48 hrs by sulforhodamine B assay; type: functional; conditions: UO-31, 48 h, read-out: GI
[22] = system: SN12C; experiment: Cytotoxicity against human SN12C cells assessed as growth inhibition at 10^-5 M after 48 hrs by sulforhodamine B assay; type: functional; conditions: read-out: GI
[23] = system: RXF 393; experiment: Cytotoxicity against human RXF393 cells assessed as growth inhibition at 10^-5 M after 48 hrs by sulforhodamine B assay; type: functional; conditions: RXF 393, 48 h, read-out: GI
[24] = system: CAKI-1; experiment: Cytotoxicity against human Caki1 cells assessed as growth inhibition at 10^-5 M after 48 hrs by sulforhodamine B assay; type: functional; conditions: CAKI-1, 48 h, read-out: GI
[25] = system: SK-OV-3; experiment: Cytotoxicity against human SKOV3 cells assessed as growth inhibition at 10^-5 M after 48 hrs by sulforhodamine B assay; type: functional; conditions: SK-OV-3, 48 h, read-out: GI
[26] = system: NCI/ADR-RES; experiment: Cytotoxicity against human NCI/ADR-RES cells assessed as growth inhibition at 10^-5 M after 48 hrs by sulforhodamine B assay; type: functional; conditions: read-out: GI
[27] = system: OVCAR-5; experiment: Cytotoxicity against human OVCAR5 cells assessed as growth inhibition at 10^-5 M after 48 hrs by sulforhodamine B assay; type: functional; conditions: OVCAR-5, 48 h, read-out: GI
[28] = system: OVCAR-4; experiment: Cytotoxicity against human OVCAR4 cells assessed as growth inhibition at 10^-5 M after 48 hrs by sulforhodamine B assay; type: functional; conditions: OVCAR-4, 48 h, read-out: GI
[29] = system: OVCAR-3; experiment: Cytotoxicity against human OVCAR3 cells assessed as growth inhibition at 10^-5 M after 48 hrs by sulforhodamine B assay; type: functional; conditions: OVCAR-3, 48 h, read-out: GI
[30] = system: UACC-62; experiment: Cytotoxicity against human UACC62 cells assessed as growth inhibition at 10^-5 M after 48 hrs by sulforhodamine B assay; type: functional; conditions: UACC-62, 48 h, read-out: GI
[31] = system: SK-MEL-28; experiment: Cytotoxicity against human SK-MEL-28 cells assessed as growth inhibition at 10^-5 M after 48 hrs by sulforhodamine B assay; type: functional; conditions: SK-MEL-28, 48 h, read-out: GI
[32] = system: SK-MEL-2; experiment: Cytotoxicity against human SK-MEL-2 cells assessed as growth inhibition at 10^-5 M after 48 hrs by sulforhodamine B assay; type: functional; conditions: SK-MEL-2, 48 h, read-out: GI
[33] = system: MDA-MB-435; experiment: Cytotoxicity against human MDA-MB-435 cells assessed as growth inhibition at 10^-5 M after 48 hrs by sulforhodamine B assay; type: functional; conditions: MDA-MB-435, 48 h, read-out: GI
[34] = system: M14; experiment: Cytotoxicity against human M14 cells assessed as growth inhibition at 10^-5 M after 48 hrs by sulforhodamine B assay; type: functional; conditions: M14, 48 h, read-out: GI
[35] = system: KM12; experiment: Cytotoxicity against human KM12 cells assessed as growth inhibition at 10^-5 M after 48 hrs by sulforhodamine B assay; type: functional; conditions: KM12, 48 h, read-out: GI
[36] = system: HCT-15; experiment: Cytotoxicity against human HCT15 cells assessed as growth inhibition at 10^-5 M after 48 hrs by sulforhodamine B assay; type: functional; conditions: HCT-15, 48 h, read-out: GI
[37] = system: HCT-116; experiment: Cytotoxicity against human HCT116 cells assessed as growth inhibition at 10^-5 M after 48 hrs by sulforhodamine B assay; type: functional; conditions: HCT-116, 48 h, read-out: GI
[38] = system: HCC 2998; experiment: Cytotoxicity against human HCC2998 cells assessed as growth inhibition at 10^-5 M after 48 hrs by sulforhodamine B assay; type: functional; conditions: HCC 2998, 48 h, read-out: GI
[39] = system: COLO 205; experiment: Cytotoxicity against human COLO205 cells assessed as growth inhibition at 10^-5 M after 48 hrs by sulforhodamine B assay; type: functional; conditions: COLO 205, 48 h, read-out: GI
[40] = system: NCI-H522; experiment: Cytotoxicity against human NCI-H522 cells assessed as growth inhibition at 10^-5 M after 48 hrs by sulforhodamine B assay; type: functional; conditions: NCI-H522, 48 h, read-out: GI
[41] = system: NCI-H460; experiment: Cytotoxicity against human NCI-H460 cells assessed as growth inhibition at 10^-5 M after 48 hrs by sulforhodamine B assay; type: functional; conditions: NCI-H460, 48 h, read-out: GI
[42] = system: NCI-H322M; experiment: Cytotoxicity against human NCI-H322M cells assessed as growth inhibition at 10^-5 M after 48 hrs by sulforhodamine B assay; type: functional; conditions: read-out: GI
[43] = system: EKVX; experiment: Cytotoxicity against human EKVX cells assessed as growth inhibition at 10^-5 M after 48 hrs by sulforhodamine B assay; type: functional; conditions: read-out: GI
[44] = system: A549; experiment: Cytotoxicity against human A549/ATCC cells assessed as growth inhibition at 10^-5 M after 48 hrs by sulforhodamine B assay; type: functional; conditions: A549, 48 h, read-out: GI
[45] = system: K562; experiment: Cytotoxicity against human K562 cells assessed as growth inhibition at 10^-5 M after 48 hrs by sulforhodamine B assay; type: functional; conditions: K562, 48 h, read-out: GI
[46] = system: HL-60(TB); experiment: Cytotoxicity against human HL-60(TB) cells assessed as growth inhibition at 10^-5 M after 48 hrs by sulforhodamine B assay; type: functional; conditions: HL-60, 48 h, read-out: GI
[47] = system: CCRF-CEM; experiment: Cytotoxicity against human CCRF-CEM cells assessed as growth inhibition at 10^-5 M after 48 hrs by sulforhodamine B assay; type: functional; conditions: read-out: GI

Compound: COc1ccc(C(=O)c2cc(OC)c(OC)c(OC)c2)cc1O [PHENSTATIN]
- GI50 [1]: 1800 nM
- GI50 [2]: 290 nM
- GI50 [3]: 31 nM
- GI50 [4]: 34 nM
- GI50 [5]: 52 nM
- GI50 [6]: 34 nM
- GI50 [7]: 380 nM
- GI50 [8]: 2.3 nM
- GI50 [9]: 4860 nM
- GI50 [10]: 5.7 nM
- IC50 [11]: 15000 nM
- solubility [12]: soluble

Compound: COc1cc2c(c(O)c1OC)C(=O)c1cc(OC)c(OC)c(OC)c1C2=O
- inhibition of growth at 10 µM [13]: 22.4%
- inhibition of growth at 10 µM [14]: 16.9%
- inhibition of growth at 10 µM [15]: 21.3%
- inhibition of growth at 10 µM [16]: 26.7%
- inhibition of growth at 10 µM [17]: 16.2%
- inhibition of growth at 10 µM [18]: 37.9%
- inhibition of growth at 10 µM [19]: 22.2%
- inhibition of growth at 10 µM [20]: 7.83%
- inhibition of growth at 10 µM [21]: 0%
- inhibition of growth at 10 µM [22]: 8.73%
- inhibition of growth at 10 µM [23]: 2.66%
- inhibition of growth at 10 µM [24]: 7.07%
- inhibition of growth at 10 µM [25]: 9.78%
- inhibition of growth at 10 µM [26]: 20.3%
- inhibition of growth at 10 µM [27]: 7.52%
- inhibition of growth at 10 µM [28]: 60.2%
- inhibition of growth at 10 µM [29]: 0%
- inhibition of growth at 10 µM [30]: 6.13%
- inhibition of growth at 10 µM [31]: 15%
- inhibition of growth at 10 µM [32]: 0%
- inhibition of growth at 10 µM [33]: 16.9%
- inhibition of growth at 10 µM [34]: 0%
- inhibition of growth at 10 µM [35]: 0%
- inhibition of growth at 10 µM [36]: 0%
- inhibition of growth at 10 µM [37]: 11.8%
- inhibition of growth at 10 µM [38]: 0%
- inhibition of growth at 10 µM [39]: 0%
- inhibition of growth at 10 µM [40]: 29.5%
- inhibition of growth at 10 µM [41]: 9.33%
- inhibition of growth at 10 µM [42]: 0%
- inhibition of growth at 10 µM [43]: 13.5%
- inhibition of growth at 10 µM [44]: 26.1%
- inhibition of growth at 10 µM [45]: 0%
- inhibition of growth at 10 µM [46]: 6.14%
- inhibition of growth at 10 µM [47]: 0%
- IC50 [11]: > 100000 nM

Compound: COc1ccc(C(=O)c2cc(OC)c(OC)c(OC)c2)cc1OP(=O)([O-])[O-].[Na+].[Na+]
- solubility [12]: soluble
